Active and inactive are the calls of the source. The calls are words filed in the database; no cut-off is given here.
Experiments:
Spinacia oleracea [1] = assay: (§1) In vitro inhibition of basal rate of photosynthetic electron transport (Hill reaction) in active intact chloroplast thylakoid membrane of Spinacia oleracea (spinach) leaves assessed as light-driven ferricyanide reduction at 10 uM measured at 24 degC at 30 secs intervals for 10 min (reference value: 100 +/-3.1%); design: scale not given: the % may be the effect or the level left
Spinacia oleracea [2] = assay: as §1, with “at 5” for “at 10”; design: scale not given: the % may be the effect or the level left
[3] = test system: Auxenochlorella protothecoides; assay: In vivo inhibition of photosynthetic activity in intact Auxenochlorella protothecoides ATCC 30411 cells assessed as light-driven oxygen evolution rate at 100 uM measured at 24 degC every 15 sec upto 8 min by polarographic analysis in presence of 0.001% Triton X-100 (reference value: 100 +/-5.1%); assay type: functional; design: scale not given: the % may be the effect or the level left
[4] = test system: Auxenochlorella protothecoides; assay: In vivo inhibition of photosynthetic activity in intact Auxenochlorella protothecoides ATCC 30411 cells assessed as light-driven oxygen evolution rate at 10 uM measured at 24 degC every 15 sec upto 8 min by polarographic analysis in presence of 0.001% Triton X-100 (reference value: 100 +/-5.1%); assay type: functional; design: scale not given: the % may be the effect or the level left
[5] = test system: Auxenochlorella protothecoides; assay: In vivo inhibition of photosynthetic activity in intact Auxenochlorella protothecoides ATCC 30411 cells assessed as light-driven oxygen evolution rate at 100 uM measured at 24 degC every 15 sec upto 8 min by polarographic analysis in absence of detergent (reference value: 100 +/-5.9%); assay type: functional; design: scale not given: the % may be the effect or the level left
[6] = test system: Auxenochlorella protothecoides; assay: In vivo inhibition of photosynthetic activity in intact Auxenochlorella protothecoides ATCC 30411 cells assessed as light-driven oxygen evolution rate at 10 uM measured at 24 degC every 15 sec upto 8 min by polarographic analysis in absence of detergent (reference value: 100 +/-5.9%); assay type: functional; design: scale not given: the % may be the effect or the level left
Spinacia oleracea [7] = assay: In vitro inhibition of uncoupled electron transport in active intact chloroplast thylakoid membrane of Spinacia oleracea (spinach) leaves assessed as light-driven ferricyanide reduction at 10 uM measured at 24 degC at 30 secs intervals for 10 min (reference value: 100 +/-4.1%); design: scale not given: the % may be the effect or the level left
Spinacia oleracea [8] = assay: In vitro inhibition of phosphorylating electron transport in active intact chloroplast thylakoid membrane of Spinacia oleracea (spinach) leaves assessed as light-driven ferricyanide reduction at 10 uM measured at 24 degC at 30 secs intervals for 10 min (reference value: 100 +/-3.8%); design: scale not given: the % may be the effect or the level left
Spinacia oleracea [9] = assay: (§2) In vitro inhibition of basal rate of photosynthetic electron transport (Hill reaction) in active intact chloroplast thylakoid membrane of Spinacia oleracea (spinach) leaves assessed as inhibition of light-driven ferricyanide reduction at >10 uM measured at 24 degC at 30 secs intervals for 10 min
Spinacia oleracea [10] = assay: as §2, with “10” for “>10”, “min in presence of 0.25 to 1 mM uncoupler, NH4Cl” for “min”
In short: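 A fixed compound concentration was tested in the spinach thylakoid ferricyanide-reduction assay at increasing NH4Cl (uncoupler) levels. Activity is expressed as % of untreated samples containing the same amount of uncoupler, mean ± SE over at least six replications from two independent experiments.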

SMILES | Activity (Spinacia oleracea [1]) [%] | Activity (Spinacia oleracea [2]) [%] | further results
O=C1OC(=Cc2ccc(Cl)cc2)C=C1Cc1ccc(Br)cc1 | 89.4 | 94.1 | 
O=C1OC(=Cc2ccc(F)cc2)C=C1Cc1ccc(Br)cc1 | 68.5 | 74 | 
O=C1O/C(=C\c2ccc3c(c2)OCO3)C=C1Cc1ccc(Br)cc1 | 91 | 91.1 | 
CN(C)C(=O)Nc1ccc(Cl)c(Cl)c1 [DCMU] | 4.9 | 6.8 | Activity [3]: 20.7%; Activity [4]: 32.2%; Activity [5]: 38.5%; Activity [6]: 49.9%
O=C1OC(=Cc2ccc(C(F)(F)F)cc2)C=C1Cc1ccc(Br)cc1 | 48.8 | 71.7 | Activity [3]: 89.5%; Activity [5]: 94.5%; Activity (Spinacia oleracea [7]): 79.8%; Activity (Spinacia oleracea [8]): 52.1%; inhibition (Spinacia oleracea [9]): inactive
O=C1OC(=Cc2ccc(Br)cc2)C=C1Cc1ccc(Br)cc1 | 92 | 95.4 | 
COc1ccc(OC)c(/C=C2\C=C(Cc3ccc(Br)cc3)C(=O)O2)c1 | 71 | 94.1 | 
Cc1cccc(/C=C2\C=C(Cc3ccc(Br)cc3)C(=O)O2)c1 | 69.7 | 72.8 | 
N#Cc1ccc(C=C2C=C(Cc3ccc(Br)cc3)C(=O)O2)cc1 | 101 | 100 | 
O=C1OC(=Cc2cccc([N+](=O)[O-])c2)C=C1Cc1ccc(Br)cc1 | 66.9 | 72.6 | 
O=C1OC(=Cc2ccccc2)C=C1Cc1ccc(Br)cc1 | 42.9 | 54.1 | Activity [3]: 74.2%; Activity [5]: 82.6%; inhibition (Spinacia oleracea [10]): inactive; Activity (Spinacia oleracea [7]): 95.6%; Activity (Spinacia oleracea [8]): 47.9%; inhibition (Spinacia oleracea [9]): inactive
COc1cc(OC)c(/C=C2\C=C(Cc3ccc(Br)cc3)C(=O)O2)c(OC)c1 | 79.9 | 84.2 | 
CN(C)c1ccc(C=C2C=C(Cc3ccc(Br)cc3)C(=O)O2)c(Cl)c1 | 91 | 94.7 | 
